Screening data deposited in PubChem by several laboratories.
A selection: hits, their analogues and other compounds. The true share with any hit is near 2.9%.
ABHD5-PLIN5 inh = ABHD5-PLIN5 interaction inhibitors, primary screen, cell lysate, split luciferase complementation, luminescence | AID 602281, 2012 | 360,000 tested, 0.78% active | inhibition, % at 4 µM | Split G. princeps luciferase complementation, 4 h;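 active = inhibition above the mean inhibition across every tested compound plus 3 SD, cut at about 22% in these data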;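 also: 0% = DMSO only wells and the 100% control is not disclosed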
Target sequence (Q00G26 whole entry, looked up): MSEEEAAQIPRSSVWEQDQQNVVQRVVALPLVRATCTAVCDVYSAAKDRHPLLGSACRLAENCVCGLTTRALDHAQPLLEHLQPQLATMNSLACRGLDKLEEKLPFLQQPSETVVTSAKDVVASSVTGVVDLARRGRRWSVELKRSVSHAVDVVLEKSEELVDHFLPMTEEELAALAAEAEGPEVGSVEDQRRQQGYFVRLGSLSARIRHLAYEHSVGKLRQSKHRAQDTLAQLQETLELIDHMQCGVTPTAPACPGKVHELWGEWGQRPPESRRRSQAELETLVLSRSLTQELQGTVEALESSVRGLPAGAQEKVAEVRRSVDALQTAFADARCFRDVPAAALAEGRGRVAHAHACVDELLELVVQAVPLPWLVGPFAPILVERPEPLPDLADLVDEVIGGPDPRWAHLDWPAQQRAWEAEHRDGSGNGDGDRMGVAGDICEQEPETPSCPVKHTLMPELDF
Target sequence (Q8WTS1 whole entry, looked up): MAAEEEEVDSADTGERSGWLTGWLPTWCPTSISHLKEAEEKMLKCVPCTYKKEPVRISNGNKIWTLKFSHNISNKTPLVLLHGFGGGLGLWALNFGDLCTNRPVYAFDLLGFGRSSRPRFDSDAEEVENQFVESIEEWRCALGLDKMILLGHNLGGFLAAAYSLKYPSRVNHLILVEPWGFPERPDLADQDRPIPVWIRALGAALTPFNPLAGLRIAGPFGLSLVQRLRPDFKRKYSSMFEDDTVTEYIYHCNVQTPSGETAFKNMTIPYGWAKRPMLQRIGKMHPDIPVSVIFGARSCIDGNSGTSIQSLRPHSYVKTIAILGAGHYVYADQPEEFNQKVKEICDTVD
PRMT1 FP inh = PRMT1 methyltransferase inhibitors, primary screen, biochemical, fluorescence polarization; Protein arginine N-methyltransferase 1 (Homo sapiens), Q99873; recombinant PRMT1, activity-based probe fluorescence polarization; inhibition, % at 2.79 µM; 370,000 tested, 1.3% active; AID 652257, 2013;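 active = inhibition above about 21% made by adding two undisclosed values, limit read from the data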
HCV NS3 hel inh = inhibitors of HCV NS3 helicase, primary screen, biochemical, Cy5 molecular beacon fluorescence. Hepatitis C virus NS3 helicase. NS3 helicase DNA unwinding. inhibition, % at 10.9 µM. 290,000 tested, 0.56% active. AID 1800, 2009;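 active = inhibition above the mean of all tested compounds plus 3 SD, set per campaign, cut at about 35% in these data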;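 also: 0% = DMSO wells and 100% = thioflavine S control wells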
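Material: hepatitis C virus NS3 helicase domain fragment enzyme; measured by: Cy5 fluorescence, 0 and 60 min reads; control set: DMSO and thioflavine S; incubation: 60 min unwinding reaction at 25 °C after ATP addition; read-out basis: % inhibition from 60/0 min fluorescence ratio, DMSO 0%, thioflavine S 100%; repeats: singlicate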
HCV core dimer = inhibitors of HCV core protein dimerization, primary screen, biochemical, TR-FRET, high-throughput | inhibition, % at 5 µM | TR-FRET GST/Flag-core106 dimerization, 1536-well | 300,000 tested, 0.33% active;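 active = inhibition above the mean of all tested compounds plus 3 SD, set per screening campaign, cut at about 45% in these data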
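Test system: GST/Flag-tagged HCV core106 proteins; Medium: KF-containing HEPES buffer, pH 7.45, DTT, CHAPS, BSA; Times: compound-protein-antibody incubation 4 h at 22.5 °C; Detection: TR-FRET 671 and 617 nm emission; Benchmarks: wells lacking GST-core106 and wells with excess unlabelled core106.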
APOBEC3G inh = APOBEC3G DNA deaminase inhibitors, primary screen, biochemical, fluorescence, single-stranded DNA substrate, uHTS | AID 493012, 2011 | inhibition, % at 20 µM | recombinant A3G, ssDNA deamination FAM/TAMRA fluorescence | DNA dC->dU-editing enzyme APOBEC-3G (Homo sapiens), Q9HC16 | 330,000 tested, 0.28% active;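 active = inhibition of at least 40% at 20 µM, with no more than 30% in the related APOBEC3A deaminase screen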;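 also: plate controls were DMSO wells with A3G for no effect and wells lacking A3G enzyme for full effect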
A3A deaminase = APOBEC3A ssDNA deaminase inhibitors, primary screen, selectivity assay for APOBEC3G inhibitor project, biochemical, FAM/TAMRA oligo cleavage fluorescence; DNA dC->dU-editing enzyme APOBEC-3A (Homo sapiens), P31941; recombinant A3A, FAM/TAMRA ssDNA deamination fluorescence; inhibition, % at 20 µM; 330,000 tested, 0.41% active; AID 493011, 2011;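 active = at least 40% inhibition at 20 µM here, with at most 30% in a related deaminase screen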;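 also: plate controls were A3A with DMSO for no effect and wells lacking A3A enzyme for full effect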
* marks the source's active call; other numbers are inactive results; x = not tested or not shown.

SMILES	ABHD5-PLIN5 inh	PRMT1 FP inh	HCV NS3 hel inh	HCV core dimer	APOBEC3G inh	A3A deaminase
Cc1ccc(/C=C/C(=O)NCc2ccccn2)o1	8	21*	26	29	20	37
COc1ccc(CC(=O)NCC2CCCN(Cc3ccccc3OC)C2)cc1 (stereo not drawn)	8	2	13	-12	1	-4
O=C(Nc1ccc(-n2nncc2-c2ccco2)cc1)c1cc2ccccc2oc1=O	4	x	17	77*	13	13
O=C(CSc1ccccc1)Nc1ccccc1C(=O)O	1	0	4	1	-8	3
COC(=O)C[C@@H]1C=C[C@H](NC(=O)Nc2cc(F)ccc2F)[C@@H](CO)O1	1	1	x	x	x	x
COc1cccc(-n2c(C)c3c(OC)cccc(=O)c3c2C)c1	9	5	17	52*	-2	0
C/C(=N\NC(=O)c1ccccc1C)c1cccnc1	-6	3	21	4	-5	-7
CC1Cc2ccccc2N1Cc1cc(=O)n2ccsc2n1 (stereo not drawn)	2	6	3	68*	-6	-3
CC[C@H](C)/C=C(C)/C=C/C(=O)Cc1cc(O)c(C)c(O)c1C=O	-8	5	x	67*	-2	3
CC1(C(=O)NS(=O)(=O)c2cccc(Cl)c2)CCN1C(=O)C1CCCCC1 (stereo not drawn)	13	-3	x	x	x	x
COc1ccc(S[C@]2(C(=O)N3CCCC3)CC(=O)N[C@@H]2c2ccc(OC)cc2)cc1	x	5	x	x	x	x
O=C(Cc1ccccc1Cl)Nc1ccc(S(=O)(=O)Nc2nccs2)cc1	-2	1	-3	-5	-6	-5
Cc1cc(C2=NNC(=NC3CCCCC3)SC2)c(C)n1-c1c(C)n(C)n(-c2ccccc2)c1=O	-8	-1	8	65*	-4	-2
Cc1ccc(/C=C2\SC(N3CCN(C(c4ccccc4)c4ccccc4)CC3)=NC2=O)o1	10	15	13	60*	-3	1
Cc1ccc(/C=C/C(O)=C2/C(=O)N(C)C3(C)CC2c2ccccc2O3)cc1 (stereo not drawn)	22*	0	-4	10	-1	0
CCCC1=Nc2cc(C(=O)N3CCN(c4ccccn4)CC3)ccc2Sc2ccc(C)cc21	8	2	0	24	-7	-4
CCOC(=O)[C@]12CCCC=C1N(CCC1=CCCCC1)C(=O)[C@H](CC(=O)NCc1ccc(C)o1)C2	12	7	x	x	x	x
S=c1[nH]nc(-c2cc3c(s2)-c2ccccc2CC3)o1	-45	22*	10	7	-2	-6
CN(C)c1ccc(N/C=C/C(=O)c2ccccc2)cc1	1	22*	32	-14	2	2
CN(C)c1ccc(N2C(=O)CSC2=S)cc1	-22	23*	30	-4	5	10
Cc1cccc(C)c1NC(=O)C(CCc1ccccc1)n1c(=O)c(-c2cc3ccccc3[nH]2)nc2ccccc21 (stereo not drawn)	5	-1	x	x	x	x
COc1ccc([C@H]2N[C@]3(CCCN(Cc4ccccc4)C3=O)[C@H]3C(=O)N(Cc4ccccc4)C(=O)[C@@H]23)cc1	-7	-4	x	x	x	x
Cc1[nH]c2ccccc2c1/C=C(\C#N)C(=O)NCC1CCCO1 (stereo not drawn)	2	-3	2	-3	-2	2
O=C(Cn1c2ccccc2c(=O)c2ccccc21)N/N=C/c1ccc(N2CCCC2)c([N+](=O)[O-])c1	-3	-3	12	51*	x	x
COC(=O)[C@H](CC(C)C)N(CCc1cn(Cc2ccccc2)nn1)S(=O)(=O)c1ccccc1Br	x	2	x	x	x	x
SMILES	ABHD5-PLIN5 inh	PRMT1 FP inh	HCV NS3 hel inh	HCV core dimer	APOBEC3G inh	A3A deaminase
N=c1c(S(=O)(=O)c2ccc(Br)cc2)cc2c(=O)n3ccccc3nc2n1Cc1ccco1	34*	14	15	14	10	7
CC(=O)ON=C1C=CC(=C(C#N)c2ccccc2)C=C1	-8	24*	x	x	x	x
O=C(NC1CCCCC1)N1CCC(c2nc3ccccc3[nH]2)CC1	2	2	5	-5	-6	0
CC(C)OP(=O)(OC(C)C)C1(NS(=O)(=O)c2ccc(Cl)cc2)C=C(Cl)C(=O)C(Cl)=C1	7	30*	14	2	-6	-7
C#Cc1ccc([C@@H]2C=C(C(=O)NCc3ccccc3)O[C@H](OCCCCO)C2)cc1	10	3	x	52*	-5	-5
Cn1c(=O)c(Nc2ccc(Cl)cc2)c2c3c(cccc31)C(=O)c1ccccc1-2	x	93*	-6	11	-19	-6
COc1ccccc1-c1nc(S(=O)(=O)c2ccccc2)c(N2CCOCC2)o1	22*	7	-2	2	-6	-2
O=C(O)C1CCCCC1C(=O)Nc1ccc(S(=O)(=O)N2CCCC2)cc1 (stereo not drawn)	-6	-3	-5	-3	-8	-7
COc1ccc2c(c1)c[n+](C)c1c3cc(OC)c(OC)cc3ccc21	22*	1	x	x	x	x
COc1ccc2c(c1)CC/C(=C/c1ccccn1)C2=O	19	-2	7	10	2	2
CCCCN(C(=O)c1cc(-c2ccco2)nc2ccccc12)c1c(N)n(CCCC)c(=O)[nH]c1=O	-2	22*	x	36	15	39
Cc1c(C(=O)NNc2cc(=O)n(C)c(=O)n2C)cccc1[N+](=O)[O-]	10	23*	6	-8	2	0
CCc1ccc(NC(=O)CSc2nccn(-c3ccc4c(c3)OCCO4)c2=O)cc1	-25	22*	x	x	18	5
CNC[C@H]1Oc2cc(Br)ccc2S(=O)(=O)N([C@@H](C)CO)C[C@@H]1C	3	-3	x	x	x	x
CC(C)c1ccc(S(=O)(=O)N2CCN(CC(O)CN3CCOCC3)CC2)cc1 (stereo not drawn)	2	-9	x	x	-9	-3
CCOc1ccc(C(=O)NCC2CCCO2)cc1 (stereo not drawn)	6	-4	4	-4	1	3
